Measurements published in ChEMBL document CHEMBL1137688, “Design, synthesis and antibacterial activity of novel actinonin derivatives containing benzimidazole heterocycles” (2009).
≈ marks a conversion by molar mass, not a printed value.

How the values were obtained:
Assay type in all cases: functional
Staphylococcus aureus = test: Antimicrobial activity against Staphylococcus aureus CMCC 26112 after 24 hrs by broth microdilution method; settings: CMCC 26112, 24 h
Outline: (§1)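 Broth microdilution in Mueller-Hinton broth. Compounds tested across a doubling-dilution series, with cefoperazone as the positive control. Plates incubated 24 h at 37 °C. MIC taken as the lowest concentration showing no visible bacterial growth.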

Klebsiella pneumoniae = test: Antimicrobial activity against Klebsiella pneumoniae CMCC 46117 after 24 hrs by broth microdilution method; settings: CMCC 46117, 24 h; outline: as §1
Micrococcus luteus = test: Antimicrobial activity against Sarcina lutea CMCC 28001 after 24 hrs by broth microdilution method; settings: CMCC 28001, 24 h; outline: as §1

MIC (Staphylococcus aureus)	MIC (Klebsiella pneumoniae)	MIC (Micrococcus luteus)	Structure (SMILES)
16 µg/mL (≈ 33.8 µM)	8 µg/mL (≈ 16.9 µM)	16 µg/mL (≈ 33.8 µM)	CCCC[C@H](CC(=O)NO)C(=O)N[C@H](c1nc2cc(C(=O)N3CCOCC3)ccc2[nH]1)C(C)C
0.25 µg/mL (≈ 0.387 µM)	0.25 µg/mL (≈ 0.387 µM)	0.25 µg/mL (≈ 0.387 µM)	CCN1CCN(C(=O)N[C@@H](C(=O)N[C@@H]2C(=O)N3C(C(=O)O)=C(CSc4nnnn4C)CS[C@H]23)c2ccc(O)cc2)C(=O)C1=O [CEFOPERAZONE]
8 µg/mL (≈ 21.4 µM)	4 µg/mL (≈ 10.7 µM)	8 µg/mL (≈ 21.4 µM)	CCCC[C@H](CC(=O)NO)C(=O)N[C@H](c1nc2cc(C)ccc2[nH]1)C(C)C
> 64 µg/mL	8 µg/mL (≈ 17 µM)	> 64 µg/mL	CCCC[C@H](CC(=O)NO)C(=O)N[C@H](c1nc2cc(C(=O)N3CCCCC3)ccc2[nH]1)C(C)C
32 µg/mL (≈ 62.8 µM)	16 µg/mL (≈ 31.4 µM)	16 µg/mL (≈ 31.4 µM)	CCCC[C@H](CC(=O)NO)C(=O)N[C@H](c1nc2cc(C(=O)Nc3ccc(OC)cc3)ccc2[nH]1)C(C)C
2 µg/mL (≈ 5.55 µM)	0.5 µg/mL (≈ 1.39 µM)	4 µg/mL (≈ 11.1 µM)	CCCC[C@H](CC(=O)NO)C(=O)N[C@H](c1nc2ccccc2[nH]1)C(C)C
8 µg/mL (≈ 20.5 µM)	8 µg/mL (≈ 20.5 µM)	8 µg/mL (≈ 20.5 µM)	CCCC[C@H](CC(=O)NO)C(=O)N[C@H](c1nc2cc(OC)ccc2[nH]1)C(C)C
64 µg/mL (≈ 132 µM)	32 µg/mL (≈ 65.9 µM)	64 µg/mL (≈ 132 µM)	CCCC[C@H](CC(=O)NO)C(=O)N[C@H](c1nc2cc(C(=O)NC3CCCCC3)ccc2[nH]1)C(C)C
